According to ChEMBL document CHEMBL1811904, “Preventive oral treatment with resveratrol pro-prodrugs drastically reduce colon inflammation in rodents” (J Med Chem, 2010):
The source made the active and inactive calls.

Key:
Mus musculus [1] = experiment: (§1) Antiinflammatory activity in C57BL/6J mouse model of DSS-induced colon inflammation assessed as reduction of colon TNFRp55 level at 2.1 mg/kg/day, po for 21 days followed by compound dosing for 8 days co-administered with DSS followed by 2.1 mg/kg/day, po dosing for 6 days in absence of DSS measured on days 29 and day 35 by chemiluminescence assay; assay type: functional, organism-based
In short: (§2)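 After 21 days of chow with compound at 2.1 mg/kg day and 8 days of 1% DSS, distal colon mucosa (40 mg) homogenized in PBS with protease inhibitors and spun 15,000g, 30 min, 4 °C. Supernatants pooled per group to 300 µg protein and run on a 40-cytokine mouse inflammation antibody array. Chemiluminescent detection, densitometry; duplicate measurements.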

Stomach = experiment: Stability in C57BL/6J mouse stomach at 84 mg/kg administered through intragastric route measured after 8 hrs by HPLC-MS-MS analysis; assay type: ADME, organism-based; design: dose 84 mg/kg, route intragastric; settings: in vivo, po
In short: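 Healthy mice given 84 mg/kg by intragastric probe in ethanol:water (5:95, v:v); n=24 per group, three killed at each of 0.25, 0.5, 1, 2, 4, 8, 12 and 24 h. Stomach contents analyzed by HPLC-MS-MS for parent compounds and metabolites; AUC and Cmax derived.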

Mus musculus [2] = experiment: as §1, with “IL6” for “TNFRp55”; assay type: functional, organism-based; in short: as §2
Mus musculus [3] = experiment: as §1, with “in disease activity index” for “of colon TNFRp55 level”, “35” for “35 by chemiluminescence assay”; assay type: functional, organism-based
In short: (§3)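 Diet supplemented at 2.1 mg/kg day for 21 days before 8 days of 1% DSS in sterilized drinking water ad libitum; n=10 per group. Body weight followed through DSS and recovery phases; DAI combines stool blood, stool consistency and weight loss. ANOVA with Tukey post-hoc, mean ± SD.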

Mus musculus [4] = experiment: as §1, with “reduction in morphological signs” for “reduction”, “cell damage” for “colon TNFRp55 level”, “35” for “35 by chemiluminescence assay”; assay type: functional, organism-based
In short: (§4)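 Standard chow with compound at 2.1 mg/kg day for 21 days, then 1% DSS in sterilized drinking water ad libitum for the last 8 days (29 days total); n=10 per group, with control and DSS-only groups. Distal colon sections stained with hematoxylin and eosin and scored by Araki system: 0-4 each for surface epithelial loss, crypt destruction, inflammatory cell infiltration (max 12); mean ± SEM, Kruskal-Wallis then Mann-Whitney.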

Mus musculus [5] = experiment: (§5) Reduction in Escherichia coli count in C57BL/6J mouse distal colon mucosa with DSS-induced colon inflammation at 2.1 mg/kg/day, po for 21 days followed by compound dosing for 8 days co-administered with DSS followed by 2.1 mg/kg/day, po dosing for 6 days in absence of DSS by fecal microbiota analysis relative to control; assay type: functional, organism-based
In short: (§6)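 Fecal samples collected on days 0, 21 (before DSS) and 29 (after 8 days of 1% DSS) from mice fed 2.1 mg/kg day compound in chow. Bifidobacteria, lactobacilli, clostridia, enterobacteria and E. coli counted; ANOVA with Tukey post-hoc, mean ± SD.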

Mus musculus [6] = experiment: as §1, with “MIG” for “TNFRp55”; assay type: functional, organism-based; in short: as §2
Caco-2 = experiment: Metabolic stability in human Caco2 cells after 6 hrs by LC-MS-MS analysis; assay type: ADME, cell-based; settings: caco-2, 6 h
In short: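 Compounds incubated with human colon Caco-2 cells; cell media sampled at 6 h and analyzed by LC-MS-MS for parent compound and hydrolysis/conjugation products.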

CCD-18Co [7] = experiment: Antiinflammatory activity in human CCD-18Co cells assessed as inhibition of IL1beta-induced PGE2 production at 2.5 to 25 uM after 18 hrs; assay type: functional, cell-based
Mus musculus [8] = experiment: Effect on body weight in C57BL/6J mouse model of DSS-induced colon inflammation at 2.1 mg/kg/day, po for 21 days followed by compound dosing for 8 days co-administered with DSS followed by 2.1 mg/kg/day, po dosing for 6 days in absence of DSS measured on days 29 and day 35; assay type: functional, organism-based; in short: as §3
Mus musculus [9] = experiment: as §5, with “Increase” for “Reduction”, “Lactobacilli” for “Escherichia coli”; assay type: functional, organism-based; in short: as §6
Mus musculus [10] = experiment: as §5, with “Increase” for “Reduction”, “Clostridia” for “Escherichia coli”; assay type: functional, organism-based; in short: as §6
Mus musculus [11] = experiment: as §1, with “preservation” for “reduction”, “mucosal architecture” for “colon TNFRp55 level”, “35” for “35 by chemiluminescence assay”; assay type: functional, organism-based; in short: as §4
CCD-18Co [12] = experiment: Antiinflammatory activity in human CCD-18Co cells assessed inhibition of IL1beta-induced PGE2 production at 1 uM after 18 hrs; assay type: functional, cell-based
Mus musculus [13] = experiment: as §1, with “MIP1gamma” for “TNFRp55”; assay type: functional, organism-based; in short: as §2
Mus musculus [14] = experiment: Antiinflammatory activity in C57BL/6J mouse model of DSS-induced colon inflammation assessed as reduction in disease activity index at 2.1 mg/kg/day, po for 8 days co-administered with DSS measure on day 8; assay type: functional, organism-based
In short: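 No pre-feeding: compound co-administered with 1% DSS in drinking water for 8 days at 2.1 mg/kg day; n=14 per group, with DSS-only and untreated control groups. DAI scored from stool blood, stool form and weight loss.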

Mus musculus [15] = experiment: as §5, with “Increase” for “Reduction”, “Bifidobacterial” for “Escherichia coli”; assay type: functional, organism-based; in short: as §6
CCD-18Co [16] = experiment: Antiinflammatory activity in human CCD-18Co cells assessed inhibition of IL1beta-induced PGE2 production at 1 to 7.5 uM after 18 hrs; assay type: functional, cell-based
[17] = Cytotoxicity against human CCD-18Co cells at >10 uM after 8 hrs by MTT assay; assay type: cell-based

Oc1ccc(/C=C/c2cc(O)cc(O)c2)cc1 [RESVERATROL]
active: Activity (Mus musculus [1]) | Activity (Mus musculus [2]) | Activity (Mus musculus [4]) | Activity (Mus musculus [5]) | Activity (Mus musculus [6]) | inhibition (CCD-18Co [7]) | Activity (Mus musculus [10]) | Activity (Mus musculus [11]) | inhibition (CCD-18Co [12]) | Activity (Mus musculus [13])
inactive: Activity (Mus musculus [3]) | Activity (Mus musculus [8]) | Activity (Mus musculus [9]) | Activity (Mus musculus [14]) | Activity (Mus musculus [15])
Stable: Stability (Stomach) | Stability (Caco-2)

CCCCCCCC(=O)OC[C@H]1O[C@@H](Oc2cc(O)cc(/C=C/c3ccc(O)cc3)c2)[C@H](O)[C@@H](O)[C@@H]1O
active: Activity (Mus musculus [1]) | Activity (Mus musculus [2]) | Activity (Mus musculus [3]) | Activity (Mus musculus [4]) | Activity (Mus musculus [5]) | Activity (Mus musculus [6]) | Activity (Mus musculus [8]) | Activity (Mus musculus [9]) | inhibition (CCD-18Co [16]) | Activity (Mus musculus [10]) | Activity (Mus musculus [11]) | Activity (Mus musculus [13]) | Activity (Mus musculus [15])
Stable: Stability (Caco-2)
inactive: Activity (Mus musculus [14])

OC[C@H]1O[C@@H](Oc2ccc(/C=C/c3cc(O)cc(O)c3)cc2)[C@H](O)[C@@H](O)[C@@H]1O
active: inhibition (CCD-18Co [7])

CCCCCCCCCCCCCCCC(=O)OC[C@H]1O[C@@H](Oc2cc(O)cc(/C=C/c3ccc(O)cc3)c2)[C@H](O)[C@@H](O)[C@@H]1O
active: inhibition (CCD-18Co [16])
Toxic: Activity [17]

OC[C@H]1O[C@@H](Oc2ccc(/C=C/c3cc(O)cc(O[C@@H]4O[C@H](CO)[C@@H](O)[C@H](O)[C@H]4O)c3)cc2)[C@H](O)[C@@H](O)[C@@H]1O
inactive: inhibition (CCD-18Co [7])

OC[C@H]1O[C@@H](Oc2cc(O)cc(/C=C/c3ccc(O)cc3)c2)[C@H](O)[C@@H](O)[C@@H]1O
active: Activity (Mus musculus [1]) | Activity (Mus musculus [2]) | Activity (Mus musculus [4]) | Activity (Mus musculus [6]) | Activity (Mus musculus [11]) | Activity (Mus musculus [13])
inactive: Activity (Mus musculus [3]) | inhibition (CCD-18Co [7]) | Activity (Mus musculus [8]) | Activity (Mus musculus [9]) | Activity (Mus musculus [14]) | Activity (Mus musculus [15])

CCCCCCCCCCCCCCCCCC(=O)OC[C@H]1O[C@@H](Oc2cc(O)cc(/C=C/c3ccc(O)cc3)c2)[C@H](O)[C@@H](O)[C@@H]1O
active: inhibition (CCD-18Co [16])
Toxic: Activity [17]

CCCC(=O)OC[C@H]1O[C@@H](Oc2cc(O)cc(/C=C/c3ccc(O)cc3)c2)[C@H](O)[C@@H](O)[C@@H]1O
active: Activity (Mus musculus [1]) | Activity (Mus musculus [2]) | Activity (Mus musculus [3]) | Activity (Mus musculus [4]) | Activity (Mus musculus [5]) | Activity (Mus musculus [6]) | Activity (Mus musculus [8]) | Activity (Mus musculus [9]) | inhibition (CCD-18Co [16]) | Activity (Mus musculus [10]) | Activity (Mus musculus [11]) | Activity (Mus musculus [13]) | Activity (Mus musculus [15])
inactive: Activity (Mus musculus [14])
Stable: Stability (Caco-2)

CCCCCCCCCCCC(=O)OC[C@H]1O[C@@H](Oc2cc(O)cc(/C=C/c3ccc(O)cc3)c2)[C@H](O)[C@@H](O)[C@@H]1O
Toxic: Activity [17]
active: inhibition (CCD-18Co [16])

OC[C@H]1O[C@@H](Oc2cc(/C=C/c3ccc(O)cc3)cc(O[C@@H]3O[C@H](CO)[C@@H](O)[C@H](O)[C@H]3O)c2)[C@H](O)[C@@H](O)[C@@H]1O
inactive: Activity (Mus musculus [3]) | inhibition (CCD-18Co [7]) | Activity (Mus musculus [8]) | Activity (Mus musculus [9]) | Activity (Mus musculus [14]) | Activity (Mus musculus [15])
active: Activity (Mus musculus [1]) | Activity (Mus musculus [2]) | Activity (Mus musculus [4]) | Activity (Mus musculus [6]) | Activity (Mus musculus [11]) | Activity (Mus musculus [13])
